Experimental data taken from ChEMBL document CHEMBL3272283, “Contraceptive agents from cycloaddition reactions of diarylcyclopropenones and diarylthiirene 1, 1-dioxides” (J Med Chem, 1976).
The source made the active and inactive calls. No cut-off for these calls is given here.

Legend:
Rattus norvegicus [1] = assay: Antifertility activity in 1 to 9 days pregnancy Charles River CD rat assessed as reduction in number of viable fetuses at 25 mg/kg, po; type: functional
Procedure, shortened: (§1)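 Adult females (rats: Charles River CD; hamsters: Lakeview LAK/LVG-SVR) kept under reversed light (dark 6 a.m.-6 p.m.). Caged with proven-fertile males at 9:00 a.m.; plug or vaginal sperm at 3:00 p.m. marked day 0. Oral dosing generally days 1-9, groups of five; killed day 11. Living fetuses, resorptions and implantation sites counted against controls. Score by % fewer viable fetuses: A <24%, +1 25-49%, +2 50-74%, +3 75-99%, +4 none living.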

Rattus norvegicus [2] = assay: Antifertility activity in 1 to 9 days pregnancy Charles River CD rat assessed as reduction in number of viable fetuses at 5 mg/kg, po; type: functional; procedure, shortened: as §1
Hamster [3] = assay: Uterotrophic activity in hamster; type: functional, organism-based; conditions: Cricetinae; Uterus
Rattus norvegicus [4] = species on record: Rattus norvegicus; assay: Estrogenic activity in adult ovariectomized rat assessed as induction of uterine growth; type: functional, organism-based
Rattus norvegicus [5] = species on record: Rattus norvegicus; assay: Estrogenic activity in rat assessed as increase of uterine weight; type: functional, organism-based
Rhesus monkey = assay: Toxicity in rhesus monkey up to 800 mg/kg, po; type: organism-based, Macaca mulatta; parameters: dose 800 mg/kg, route oral; conditions: in vivo
Hamster [6] = assay: Antifertility activity in 1 to 9 days pregnancy hamster assessed as reduction in number of viable fetuses at 10 mg/kg, po; type: functional, Cricetinae; procedure, shortened: as §1
Rattus norvegicus [7] = assay: Antideciduomal activity in pseudopregnant rat administered once in weekly; type: functional, organism-based
Rattus norvegicus [8] = species on record: Rattus norvegicus; assay: Estrogenic activity in immature rat assessed as induction of vaginal opening; type: functional, organism-based
Rattus norvegicus [9] = species on record: Rattus norvegicus; assay: Antiestrogenic activity in rat; type: functional, organism-based
Canis familiaris = species on record: Canis familiaris; assay: Effect on mating behavior in spayed dog; conditions: Canis lupus familiaris
Oryctolagus cuniculus = species on record: Oryctolagus cuniculus; assay: Estrogenic activity in immature rabbit uterus assessed as Clauberg progestational response; type: functional, tissue-based
Rattus norvegicus [10] = assay: Antifertility activity in 1 to 9 days pregnancy Charles River CD rat assessed as abortion of implanted embryos at 25 mg/kg, po qd for 9 days; type: functional, organism-based; parameters: dose 25 mg/kg; procedure, shortened: as §1
Rattus norvegicus [11] = species on record: Rattus norvegicus; assay: Estrogenic activity in adult ovariectomized rat; type: functional, organism-based
Hamster [12] = assay: Antifertility activity in 1 to 9 days pregnancy hamster assessed as reduction in number of viable fetuses at 50 mg/kg, po; type: functional, Cricetinae; procedure, shortened: as §1
Rattus norvegicus [13] = species on record: Rattus norvegicus; assay: Estrogenic activity in adult ovariectomized rat assessed as induction of vaginal opening and cornification; type: functional, organism-based
Rattus norvegicus [14] = species on record: Rattus norvegicus; assay: Estrogenic activity in immature rat; type: functional, organism-based
Rattus norvegicus [15] = assay: Antifertility activity in 1 to 9 days pregnancy Charles River CD rat assessed as reduction in number of viable fetuses at 50 mg/kg, po; type: functional; procedure, shortened: as §1

Work on `O=S1(=O)C(c2ccccc2)=C(c2ccccc2)C2C3CCC(C3)[C@]21N1CCCC1` (some centres not stated) yielded an Activity (Rattus norvegicus [1]) of 75%.

In the case of `CN(C)[C@]12C(=O)C(c3ccccc3)=C(c3ccccc3)[C@H]1C1CCC2C1` (relative stereo), the Activity (Rattus norvegicus [1]) is reported as 0%.

`C[C@@]12C(c3ccccc3)=C(c3ccccc3)C(=O)[C@]1(N1CCCC1)C1CCC2C1` (relative stereo) was tested, and the Activity (Rattus norvegicus [2]) was 0%.

`O=C1C(c2ccccc2)C(c2ccccc2)C2C3CCC(C3)[C@@]12N1CCCC1` (some centres not stated) was tested, and the Activity (Rattus norvegicus [1]) was 25%.

With `O=C1C(c2ccccc2)=C(c2ccccc2)C2C3CC(C4C=CCC43)[C@@]12N1CCCC1` (some centres not stated) the Activity (Rattus norvegicus [1]) was 0%.

In the case of `O=C1C(c2ccccc2)=C(c2ccccc2)[C@H]2C3CCC(C3)[C@@]12N1CCCCC1` (relative stereo), the Activity (Hamster [3]) is reported as “Active”, the Activity (Rattus norvegicus [4]) is reported as “Active” and the Activity (Rattus norvegicus [5]) is reported as “Active”. The Activity (Rhesus monkey) was “Non-toxic”, the Activity (Hamster [6]) was 25% and the Activity (Rattus norvegicus [7]) was “Active”. The Activity (Rattus norvegicus [8]) was “Active”, the Activity (Rattus norvegicus [9]) was “inactive” and the Activity (Canis familiaris) was “inactive”. The Activity (Oryctolagus cuniculus) was “inactive”, the Activity (Rattus norvegicus [10]) was “Active” and the Activity (Rattus norvegicus [1]) was 100%. For the same compound, the Activity (Rattus norvegicus [11]) was “Active”, the Activity (Hamster [12]) was 100% and the Activity (Rattus norvegicus [13]) was “Active”. For the same compound, the Activity (Rattus norvegicus [14]) was “Active”.

In the case of `O=C(/C(=C(\C1=Cc2ccccc2CC1)c1ccccc1)c1ccccc1)N1CCCC1`, the Activity (Rattus norvegicus [15]) is reported as 100% and the Activity (Rattus norvegicus [2]) is reported as “inactive”.

For `CC(C)=C/C(=C(\C(=O)N1CCCC1)c1ccccc1)c1ccccc1`, the Activity (Rattus norvegicus [2]) was “inactive” and the Activity (Rattus norvegicus [1]) was 100%.

`O=C(/C(=C(\C1=CC2CCC1CC2)c1ccccc1)c1ccccc1)N1CCCCC1` was tested, and the Activity (Rattus norvegicus [1]) was 0%.

`O=C(/C(=C(\C1=CC2CCC(C1)C2)c1ccccc1)c1ccccc1)N1CCCCC1` (configuration not stated) gave an Activity (Rattus norvegicus [1]) of 0%.

In the case of `O=C(/C(=C(\C1=Cc2ccccc2CC1)c1ccccc1)c1ccccc1)N1CCCCC1`, the Activity (Rattus norvegicus [1]) is reported as 100%.

`O=C1C(c2ccccc2)=C(c2ccccc2)[C@H]2C3CCC(C3)[C@@]12N1CCCCCC1` (relative stereo) was tested, and the Activity (Rattus norvegicus [10]) was “Active”, the Activity (Rattus norvegicus [1]) was 100% and the Activity (Hamster [12]) was 0%.

Work on `O=C1C(c2ccc(Cl)cc2)=C(c2ccc(Cl)cc2)[C@H]2C3CCC(C3)[C@@]12N1CCCCC1` (relative stereo) yielded an Activity (Rattus norvegicus [1]) of 0%.

In the case of `O=C(/C(=C(\C1=CCCc2ccccc21)c1ccccc1)c1ccccc1)N1CCCC1`, the Activity (Rattus norvegicus [1]) is reported as 0%.

`O=C1C(c2ccccc2)=C(c2ccccc2)[C@H]2C3CCC(C3)[C@@]12N1CCCC1` (relative stereo) was tested, and the Activity (Rattus norvegicus [10]) was “Active”, the Activity (Rattus norvegicus [1]) was 100% and the Activity (Hamster [12]) was 0%.

In the case of `CC1=C(/C(=C(\C(=O)N2CCCC2)c2ccccc2)c2ccccc2)C2CCC1C2` (configuration not stated), the Activity (Rattus norvegicus [1]) is reported as 0%.

With `O=C1C(c2ccccc2)=C(c2ccccc2)C2C3CCC(C3)C[C@@]12N1CCCCC1` (some centres not stated) the Activity (Rattus norvegicus [10]) was “Active” and the Activity (Rattus norvegicus [1]) was 100%.

`COc1ccc(-c2c(-c3ccc(OC)cc3)c2=O)cc1` was tested, and the Activity (Rattus norvegicus [1]) was “inactive”.

For `O=C1C(c2ccccc2)=C(c2ccccc2)C2CC3CCC(C3)[C@@]12N1CCCC1` (some centres not stated), the Activity (Rattus norvegicus [1]) was 0%.

With `O=S1(=O)C(c2ccc(Cl)cc2)=C(c2ccc(Cl)cc2)C2C3CCC(C3)[C@]21N1CCCC1` (some centres not stated) the Activity (Rattus norvegicus [1]) was 0%.

`O=C1C(c2ccccc2)=C(c2ccccc2)C2CCc3ccccc3[C@@]12N1CCCC1` (some centres not stated) gave an Activity (Rattus norvegicus [1]) of 50%.

With `O=C1C(c2ccccc2)=C(c2ccccc2)C2C3CC(C[C@]12N1CCCC1)c1ccccc13` (some centres not stated) the Activity (Rattus norvegicus [10]) was “Active”, the Activity (Rattus norvegicus [1]) was 100% and the Activity (Hamster [12]) was 25%.

For `O=c1c(-c2ccc(Cl)cc2)c1-c1ccc(Cl)cc1`, the Activity (Rattus norvegicus [1]) was “inactive”.

`O=C(/C(=C(\C=C1CCCCC1)c1ccccc1)c1ccccc1)N1CCCC1` was tested, and the Activity (Rattus norvegicus [1]) was 0%.

`O=S1(=O)C(c2ccccc2)=C1c1ccccc1` was tested, and the Activity (Rattus norvegicus [1]) was “inactive”.

Work on `O=C1C(c2ccc(Cl)cc2)=C(c2ccc(Cl)cc2)[C@H]2C3CCC(C3)[C@@]12N1CCCC1` (relative stereo) yielded an Activity (Rattus norvegicus [1]) of 0%.

With `O=C1C(c2ccccc2)=C(c2ccccc2)C2C3CCC(CC3)[C@@]12N1CCCCC1` (some centres not stated) the Activity (Rattus norvegicus [10]) was “Active” and the Activity (Rattus norvegicus [1]) was 100%.

With `O=C(/C(=C(\C=C1/CC=CCC1)c1ccccc1)c1ccccc1)N1CCCC1` the Activity (Rattus norvegicus [1]) was 0%.

In the case of `O=S1(=O)C(c2ccc(Cl)cc2)=C1c1ccc(Cl)cc1`, the Activity (Rattus norvegicus [1]) is reported as “inactive”.

With `O=C1C(c2ccccc2)=C(c2ccccc2)[C@H]2C3CCC(C3)[C@@]12N1CCOCC1` (relative stereo) the Activity (Rattus norvegicus [1]) was 0%.

For `O=c1c(-c2ccccc2)c1-c1ccccc1`, the Activity (Rattus norvegicus [1]) was “inactive”.

For `O=C(/C(=C(\C1=CCCCc2ccccc21)c1ccccc1)c1ccccc1)N1CCCC1`, the Activity (Rattus norvegicus [1]) was 0%.

In the case of `CN1CCN([C@]23C(=O)C(c4ccccc4)=C(c4ccccc4)[C@H]2C2CCC3C2)CC1` (relative stereo), the Activity (Rattus norvegicus [10]) is reported as “Active” and the Activity (Rattus norvegicus [2]) is reported as 75%.

Work on `COc1ccc(C2=C(c3ccc(OC)cc3)[C@H]3C4CCC(C4)[C@@]3(N3CCCC3)C2=O)cc1` (relative stereo) yielded an Activity (Rattus norvegicus [1]) of 0%.

With `O=C1C(c2cccs2)=C(c2cccs2)C2C3CCC(C3)[C@@]12N1CCCCC1` (some centres not stated) the Activity (Rattus norvegicus [1]) was 0%.

`O=S1(=O)C(c2ccccc2)=C(c2ccccc2)C2C3CCC(C3)[C@]21N1CCCCC1` (some centres not stated) gave an Activity (Rattus norvegicus [1]) of 100%.
